Reference: ChEMBL document CHEMBL1909519, “L-Proline anchored multicomponent synthesis of novel pyrido[2,3-a]carbazoles; investigation of in vitro antimicrobial, antioxidant, cytotoxicity and structure activity relationship studies” (Eur J Med Chem, 2011)
≈ marks a conversion by molar mass, not a printed value. Calls of active or inactive are those of the source. No cut-off for these calls is given here.

Tests used:
Staphylococcus aureus [1] = assay: Antibacterial activity against Staphylococcus aureus at 50 ug/ml after 24 hrs by agar disk diffusion assay; type: functional; conditions: read-out: DIZ
How it was run: (§1)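 Agar well diffusion on nutrient agar against Gram-positive clinical isolates (PSG Hospital, Coimbatore). Compounds in DMSO tested at 0 (control), 25, 50, 75, 100; DMSO as solvent and negative control; ciprofloxacin ([…]) as positive control. Plates incubated 37 ± 2 °C, 24 h; zone of inhibition diameter read in mm.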

Enterococcus faecalis [2] = assay: Antibacterial activity against Enterococcus faecalis at 50 ug/ml after 24 hrs by agar disk diffusion assay; type: functional; conditions: read-out: DIZ; how it was run: as §1
Escherichia coli [3] = assay: Antibacterial activity against Escherichia coli at 50 ug/ml after 24 hrs by agar disk diffusion assay; type: functional; conditions: read-out: DIZ
How it was run: (§2)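 Gram-negative clinical isolates (PSG Hospital, Coimbatore) tested by agar well diffusion on nutrient agar. Compounds dissolved in DMSO at 0 (control), 25, 50, 75, 100; DMSO was the negative control and ciprofloxacin ([…]) the positive control. Incubation 37 ± 2 °C for 24 h, then inhibition zone diameter measured in mm.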

Klebsiella pneumoniae [4] = assay: Antibacterial activity against Klebsiella pneumoniae at 50 ug/ml after 24 hrs by agar disk diffusion assay; type: functional; conditions: read-out: DIZ; how it was run: as §2
Aspergillus niger [5] = assay: Antifungal activity against Aspergillus niger at 50 ug/ml after 48 hrs by agar disk diffusion assay; type: functional; conditions: read-out: DIZ
How it was run: (§3)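 Fungal isolates (PSG Hospital, Coimbatore) grown on Sabouraud dextrose agar; agar well diffusion with compounds in DMSO at 0 (control), 25, 50, 75, 100. DMSO negative control, fluconazole ([…]) positive control. Plates held 28 ± 2 °C for 48 h; zone of inhibition diameter recorded in mm.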

Candida albicans [6] = assay: Antifungal activity against Candida albicans at 50 ug/ml after 48 hrs by agar disk diffusion assay; type: functional; conditions: read-out: DIZ; how it was run: as §3
Staphylococcus aureus [7] = assay: Antibacterial activity against Staphylococcus aureus after 24 hrs by agar disk diffusion assay; type: functional; how it was run: as §1
Enterococcus faecalis [8] = assay: Antibacterial activity against Enterococcus faecalis after 24 hrs by agar disk diffusion assay; type: functional; how it was run: as §1
Escherichia coli [9] = assay: Antibacterial activity against Escherichia coli after 24 hrs by agar disk diffusion assay; type: functional; how it was run: as §2
Klebsiella pneumoniae [10] = assay: Antibacterial activity against Klebsiella pneumoniae after 24 hrs by agar disk diffusion assay; type: functional; how it was run: as §2
Aspergillus niger [11] = assay: Antifungal activity against Aspergillus niger after 48 hrs by agar disk diffusion assay; type: functional; how it was run: as §3
Candida albicans [12] = assay: Antifungal activity against Candida albicans after 48 hrs by agar disk diffusion assay; type: functional; how it was run: as §3
B16-F10 [13] = assay: Cytotoxicity against mouse B16F10 cells after 48 hrs by SRB assay; type: functional, cell-based; conditions: B16-F10, 48 h
How it was run: (§4)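 Cells in RPMI-1640 with 10% heat-inactivated FBS, 1 mM NaHCO3, 2 mM L-glutamine, 37 °C, 5% CO2; seeded (B16F10 5 × 10⁴ cells/mL, others 1 × 10⁵ cells/mL), 24 h, then compounds in DMSO at 1.56–50 for 48 h, triplicate wells. TCA fixation, SRB staining 30 min, tris extraction, OD 520 nm; IC50 by linear regression, mean ± SD of three independent experiments; cisplatin positive control.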

HCT-15 [14] = assay: Cytotoxicity against human HCT15 cells after 48 hrs by SRB assay; type: functional, cell-based; conditions: HCT-15, 48 h; how it was run: as §4
[15] = test system: Radical scavenging activity; assay: Antioxidant activity assessed as DPPH radical scavenging activity upto 600 mg/ml after 30 mins by micro plate reader; type: functional
How it was run: (§5)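 DPPH assay: various compound concentrations brought to volume with ethanol, mixed with 0.1 mM ethanolic DPPH alongside vitamin C standard; shaken 30 min at 24 °C, absorbance read at 517 nm; concentration giving 50% decrease determined.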

A549 [16] = assay: Cytotoxicity against human A549 cells up to 50 ug/ml after 48 hrs by SRB assay; type: functional, cell-based; how it was run: as §4
[17] = Cytotoxicity against human SK-MEL-12 cells up to 50 ug/ml after 48 hrs by SRB assay; type: functional, cell-based; how it was run: as §4
SK-OV-3 [18] = assay: Cytotoxicity against human SKOV3 cells up to 50 ug/ml after 48 hrs by SRB assay; type: functional, cell-based; how it was run: as §4
Staphylococcus aureus [19] = assay: Antibacterial activity against Staphylococcus aureus at 25 ug/ml after 24 hrs by agar disk diffusion assay; type: functional; conditions: read-out: DIZ; how it was run: as §1
Enterococcus faecalis [20] = assay: Antibacterial activity against Enterococcus faecalis at 25 ug/ml after 24 hrs by agar disk diffusion assay; type: functional; conditions: read-out: DIZ; how it was run: as §1
Escherichia coli [21] = assay: Antibacterial activity against Escherichia coli at 25 ug/ml after 24 hrs by agar disk diffusion assay; type: functional; conditions: read-out: DIZ; how it was run: as §2
Klebsiella pneumoniae [22] = assay: Antibacterial activity against Klebsiella pneumoniae at 25 ug/ml after 24 hrs by agar disk diffusion assay; type: functional; conditions: read-out: DIZ; how it was run: as §2
Aspergillus niger [23] = assay: Antifungal activity against Aspergillus niger at 25 ug/ml after 48 hrs by agar disk diffusion assay; type: functional; conditions: read-out: DIZ; how it was run: as §3
Candida albicans [24] = assay: Antifungal activity against Candida albicans at 25 ug/ml after 48 hrs by agar disk diffusion assay; type: functional; conditions: read-out: DIZ; how it was run: as §3
A549 [25] = assay: Cytotoxicity against human A549 cells after 48 hrs by SRB assay; type: functional, cell-based; conditions: A549, 48 h; how it was run: as §4
[26] = Cytotoxicity against human SK-MEL-12 cells after 48 hrs by SRB assay; type: functional, cell-based; how it was run: as §4
SK-OV-3 [27] = assay: Cytotoxicity against human SKOV3 cells after 48 hrs by SRB assay; type: functional, cell-based; conditions: SK-OV-3, 48 h; how it was run: as §4
[28] = test system: Radical scavenging activity; assay: Antioxidant activity assessed as DPPH radical scavenging activity after 30 mins by micro plate reader; type: functional; how it was run: as §5
A549 [29] = assay: Ratio of cisplatin IC50 to compound IC50 for human A549 cells; type: functional
HCT-15 [30] = assay: Ratio of cisplatin IC50 to compound IC50 for human HCT15 cells; type: functional
Homo sapiens = species on record: Homo sapiens; assay: Ratio of cisplatin IC50 to compound IC50 for human SK-MEL-12; type: functional
B16-F10 [31] = assay: Ratio of cisplatin IC50 to compound IC50 for mouse B16F10; type: functional
Staphylococcus aureus [32] = assay: Antibacterial activity against Staphylococcus aureus at 100 ug/ml after 24 hrs by agar disk diffusion assay; type: functional; conditions: read-out: DIZ; how it was run: as §1
Enterococcus faecalis [33] = assay: Antibacterial activity against Enterococcus faecalis at 100 ug/ml after 24 hrs by agar disk diffusion assay; type: functional; conditions: read-out: DIZ; how it was run: as §1
Escherichia coli [34] = assay: Antibacterial activity against Escherichia coli at 100 ug/ml after 24 hrs by agar disk diffusion assay; type: functional; conditions: read-out: DIZ; how it was run: as §2
Klebsiella pneumoniae [35] = assay: Antibacterial activity against Klebsiella pneumoniae at 100 ug/ml after 24 hrs by agar disk diffusion assay; type: functional; conditions: read-out: DIZ; how it was run: as §2
Aspergillus niger [36] = assay: Antifungal activity against Aspergillus niger at 100 ug/ml after 48 hrs by agar disk diffusion assay; type: functional; conditions: read-out: DIZ; how it was run: as §3
Candida albicans [37] = assay: Antifungal activity against Candida albicans at 100 ug/ml after 48 hrs by agar disk diffusion assay; type: functional; conditions: read-out: DIZ; how it was run: as §3
B16-F10 [38] = assay: Cytotoxicity against mouse B16F10 cells up to 50 ug/ml after 48 hrs by SRB assay; type: functional, cell-based; how it was run: as §4
HCT-15 [39] = assay: Cytotoxicity against human HCT15 cells up to 50 ug/ml after 48 hrs by SRB assay; type: functional, cell-based; how it was run: as §4

Row | Structure (SMILES) | MIC (Staphylococcus aureus [7]) [µg/mL] | MIC (Enterococcus faecalis [8]) [µg/mL] | MIC (Escherichia coli [9]) [µg/mL] | MIC (Klebsiella pneumoniae [10]) [µg/mL] | MIC (Aspergillus niger [11]) [µg/mL] | MIC (Candida albicans [12]) [µg/mL] | IC50 (B16-F10 [13]) [µg/mL] | IC50 (HCT-15 [14]) [µg/mL] | IC50 (A549 [16]) | IC50 [17] | IC50 (SK-OV-3 [18]) | IC50 [28] [µg/mL] | other results
1 | Cc1ccc2[nH]c3c(c2c1)CCc1c-3nc(N)c(C#N)c1-c1ccc(N(C)C)cc1 | 50 (≈ 127 µM) | 50 (≈ 127 µM) | 50 (≈ 127 µM) | 50 (≈ 127 µM) | > 100 | > 100 | 34.6 (≈ 87.9 µM) | 43.5 (≈ 111 µM) | Not Active | Not Active | Not Active |  | zone of inhibition at 50 µg/mL (Staphylococcus aureus [1]): 17 mm; zone of inhibition at 50 µg/mL (Enterococcus faecalis [2]): 19 mm; zone of inhibition at 50 µg/mL (Escherichia coli [3]): 17 mm; zone of inhibition at 50 µg/mL (Klebsiella pneumoniae [4]): 18 mm; zone of inhibition at 50 µg/mL (Aspergillus niger [5]): 5 mm; zone of inhibition at 50 µg/mL (Candida albicans [6]): 9 mm; Activity [15]: inactive
2 | Cc1ccc2[nH]c3c(c2c1)CCc1c-3nc(N)c(C#N)c1-c1cccs1 | 25 (≈ 70.1 µM) | 25 (≈ 70.1 µM) | 25 (≈ 70.1 µM) | 25 (≈ 70.1 µM) | 75 (≈ 210 µM) | 75 (≈ 210 µM) | 2.85 (≈ 8 µM) | 3.45 (≈ 9.68 µM) |  |  |  | 227.37 (≈ 638 µM) | zone of inhibition at 25 µg/mL (Staphylococcus aureus [19]): 26 mm; zone of inhibition at 25 µg/mL (Enterococcus faecalis [20]): 29 mm; zone of inhibition at 25 µg/mL (Escherichia coli [21]): 27 mm; zone of inhibition at 25 µg/mL (Klebsiella pneumoniae [22]): 28 mm; zone of inhibition at 25 µg/mL (Aspergillus niger [23]): 15 mm; zone of inhibition at 25 µg/mL (Candida albicans [24]): 17 mm; IC50 (A549 [25]): 4.04 µg/mL (≈ 11.3 µM); IC50 [26]: 4.61 µg/mL (≈ 12.9 µM); IC50 (SK-OV-3 [27]): 10 µg/mL (≈ 28.1 µM); Ratio IC50 (A549 [29]): 1.39; Ratio IC50 (HCT-15 [30]): 2.31; Ratio IC50 (Homo sapiens): 2.25; Ratio IC50 (B16-F10 [31]): 1.94
3 | CCOC(=O)c1c(N)nc2c(c1-c1ccccc1)CCc1c-2[nH]c2ccc(C)cc12 | 100 (≈ 252 µM) | 100 (≈ 252 µM) | 100 (≈ 252 µM) | 100 (≈ 252 µM) | > 100 | > 100 |  |  | Not Active | Not Active | Not Active | 300.84 (≈ 757 µM) | zone of inhibition at 100 µg/mL (Staphylococcus aureus [32]): 14 mm; zone of inhibition at 100 µg/mL (Enterococcus faecalis [33]): 15 mm; zone of inhibition at 100 µg/mL (Escherichia coli [34]): 13 mm; zone of inhibition at 100 µg/mL (Klebsiella pneumoniae [35]): 16 mm; zone of inhibition at 100 µg/mL (Aspergillus niger [36]): 4 mm; zone of inhibition at 100 µg/mL (Candida albicans [37]): 2 mm; IC50 (B16-F10 [38]): Not Active; IC50 (HCT-15 [39]): Not Active
